Source: ChEMBL document CHEMBL2203144, “Synthesis and evaluation of antimicrobial activity of 4H-pyrimido[2,1-b]benzothiazole, pyrazole and benzylidene derivatives of curcumin” (Eur J Med Chem, 2012)
Active and inactive are the calls of the source. The rule behind the calls is not given here.

Assays:
Aspergillus flavus [1] = test: Antifungal activity against Aspergillus flavus after 72 hrs by broth dilution method; format: functional
Method in brief: (§1)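 Compounds and fluconazole reference were dissolved in acetone at 120 µM/mL and serially diluted to 20–0.315 µM/mL. 10 µL compound plus 10 µL fungal culture broth added to 150 µL Sabouraud dextrose medium per well. Optical density recorded, then incubated 72 h at 28 °C. MIC95 taken from absence of turbidity. Acetone-at-same-dilution solvent control.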

Bacillus cereus = test: Antibacterial activity against Bacillus cereus MTCC 7350 after 24 hrs by broth microdilution method; format: functional
Method in brief: (§2)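 Microwell broth dilution in brain heart infusion broth (nutrient broth adjusted to pH 7.0). Inoculum from 16 h cultures, adjusted to 0.5 McFarland (1.5 × 10⁸ CFU/mL). 10 µL compound (serial dilutions 20 down to 0.625 or 0.312 µM/mL) plus 10 µL culture added to 150 µL broth. Incubated 24 h at 37 °C. MIC95 is the lowest concentration with no turbidity. Ciprofloxacin reference; inoculum and broth controls.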

Aspergillus fumigatus [2] = test: Antifungal activity against Aspergillus fumigatus after 72 hrs by broth dilution method; format: functional; method in brief: as §1
Aspergillus niger [3] = test: Antifungal activity against Aspergillus niger after 72 hrs by broth dilution method; format: functional; method in brief: as §1
Aspergillus flavus [4] = test: Antifungal activity against Aspergillus flavus after 72 hrs by agar disk diffusion method; format: functional
Method in brief: (§3)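 Sterile filter-paper discs dipped in the acetone dilutions of compound (20–0.315 µM/mL), then dried to remove acetone. Sabouraud dextrose agar plates spread with 1 mL fungal culture. Discs placed aseptically; one drug-free disc served as growth control; fluconazole reference. Plates incubated upright 72 h at 28 °C. Zone of inhibition measured in mm with a scale.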

Salmonella typhi = test: Antibacterial activity against Salmonella typhi ATCC 15499 after 24 hrs by broth microdilution method; format: functional, Salmonella enterica subsp. enterica serovar Typhi
Method in brief: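 Broth microdilution in brain heart infusion broth in microwells. Inoculum was prepared from 16 h cultures adjusted to the 0.5 McFarland standard (1.5 × 10⁸ CFU/mL). Compounds were serially diluted from 20 down to 0.625 µM/mL and added to the broth, followed by the bacterial culture. Plates were incubated 24 h at 37 °C, with optical density read. MIC95 was the lowest concentration giving no turbidity. Inoculum and broth controls were included.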

Pseudomonas aeruginosa = test: Antibacterial activity against Pseudomonas aeruginosa ATCC 23564 after 24 hrs by broth microdilution method; format: functional; method in brief: as §2
Escherichia coli = test: Antibacterial activity against Escherichia coli ATCC 35218 after 24 hrs by broth microdilution method; format: functional; method in brief: as §2
Providencia rettgeri = test: Antibacterial activity against Providencia rettgeri DRDE after 24 hrs by broth microdilution method; format: functional; method in brief: as §2
[5] = Cytotoxicity against human L123 cells after 48 hrs by MTT assay; format: cell-based
Method in brief: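 MTT assay. 2×10³ cells per well in MEM + 10% FBS, attached 24 h, then treated at 5, 10, 20, 50 and 100 µM/mL for 48 h; controls received medium with 0.2% DMSO. Duplicate treatments. Cells PBS-washed, given MTT (stock 1 mg/mL) for 4 h at 37 °C. Formazan dissolved in DMSO, read at 590 nm. IC50 is the concentration reducing viability by 50%.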

Staphylococcus aureus = test: Antibacterial activity against Staphylococcus aureus ATCC 11632 after 24 hrs by broth microdilution method; format: functional; method in brief: as §2
Aspergillus fumigatus [6] = test: Antifungal activity against Aspergillus fumigatus after 72 hrs by agar disk diffusion method; format: functional; method in brief: as §3
Aspergillus niger [7] = test: Antifungal activity against Aspergillus niger after 72 hrs by agar disk diffusion method; format: functional; method in brief: as §3
[8] = Salmonella enterica subsp. enterica serovar Typhi

Structure (SMILES) | MIC95 (Aspergillus flavus [1]) | MIC95 (Bacillus cereus) | MIC95 (Aspergillus fumigatus [2]) | MIC95 (Aspergillus niger [3]) | inhibition zone (IZ) (Aspergillus flavus [4]) | MIC95 (Salmonella typhi) | MIC95 (Pseudomonas aeruginosa) | MIC95 (Escherichia coli) | MIC95 (Providencia rettgeri) | IC50 [5] | MIC95 (Staphylococcus aureus) | inhibition zone (IZ) (Aspergillus fumigatus [6]) | inhibition zone (IZ) (Aspergillus niger [7]) | MIC95 (Salmonella typhi; [8])
COc1cc(/C=C/c2cc(/C=C/c3ccc(O)c(OC)c3)n(-c3ccc([N+](=O)[O-])cc3[N+](=O)[O-])n2)ccc1O | 1.25 uM/ml | 1.25 uM/ml | inactive | 2.5 uM/ml | 20 mm | 2.5 uM/ml | inactive | inactive | inactive | > 100 uM/ml | 1.25 uM/ml | inactive | 17 mm | –
COc1cc(/C=C/C(=O)C(=Cc2ccc(N(C)C)cc2)C(=O)/C=C/c2ccc(O)c(OC)c2)ccc1O | inactive | 0.625 uM/ml | 1.25 uM/ml | 5 uM/ml | inactive | 2.5 uM/ml | 1.25 uM/ml | inactive | inactive | > 100 uM/ml | 5 uM/ml | 20 mm | 15 mm | –
COc1cc(/C=C/C(=O)C2=C(/C=C/c3ccc(O)c(OC)c3)N=C3Sc4ccccc4N3C2c2ccc(C)cc2)ccc1O (centres undefined) | inactive | 5 uM/ml | inactive | inactive | inactive | – | inactive | 10 uM/ml | 20 uM/ml | – | 20 uM/ml | inactive | inactive | inactive
COc1cc(/C=C/C(=O)C2=C(/C=C/c3ccc(O)c(OC)c3)N=C3Sc4ccccc4N3C2c2ccc(Cl)cc2)ccc1O (centres undefined) | inactive | 5 uM/ml | inactive | inactive | inactive | – | 20 uM/ml | 10 uM/ml | inactive | > 100 uM/ml | inactive | inactive | inactive | inactive
COc1cc(/C=C/C(=O)C2=C(/C=C/c3ccc(O)c(OC)c3)N=C3Sc4ccccc4N3C2c2ccccc2O)ccc1O (centres undefined) | inactive | 5 uM/ml | inactive | inactive | inactive | – | 20 uM/ml | inactive | inactive | 50 uM/ml | 20 uM/ml | inactive | inactive | inactive
OC(Cn1cncn1)(Cn1cncn1)c1ccc(F)cc1F [FLUCONAZOLE] | 1.25 uM/ml | – | 1.25 uM/ml | 2.5 uM/ml | 25 mm | – | – | – | – | – | – | 22 mm | 18 mm | –
COc1cc(/C=C/C(=O)C2=C(/C=C/c3ccc(O)c(OC)c3)N=C3Sc4ccccc4N3C2c2ccc(O)c(OC)c2)ccc1O (centres undefined) | 12 uM/ml | 2.5 uM/ml | inactive | inactive | 11 mm | 10 uM/ml | 5 uM/ml | 10 uM/ml | 10 uM/ml | – | inactive | inactive | inactive | –
COc1cc(/C=C/C(=O)CC(=O)/C=C/c2ccc(O)c(OC)c2)ccc1O [CURCUMIN] | inactive | 10 uM/ml | 20 uM/ml | 20 uM/ml | inactive | 20 uM/ml | inactive | 20 uM/ml | 20 uM/ml | – | 20 uM/ml | 12 mm | 9 mm | –
